Results taken from ChEMBL document CHEMBL1138791, “Acyl sulfonamide anti-proliferatives: benzene substituent structure-activity relationships for a novel class of antitumor agents” (J Med Chem, 2004).

Columns and labels:
HCT-116 [1] = experiment: Diameter of zone of inhibition for cell colony formation of solid tumor HCT116 at the dose of 200 ug; type: functional, Homo sapiens
Method in brief: (§1)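 HCT116, L1210 leukaemia and normal fibroblast cells were seeded in soft agar in separate 60 mm dishes. The compound was applied to a filter-paper disk laid on the agar. Colony-formation inhibition zones were read after 6–7 days at 37 °C and expressed in zone units (200 units = 6.5 mm; 950 = total inhibition; 0 = none). n > 2 unless otherwise indicated.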

SW-620 = experiment: Growth inhibitory activity against human colon SW620 cell line; type: functional
Method in brief: (§2)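 Cell-line screen run at NCI by published procedures. […] The mean graph midpoint is taken across all human cancer cell lines successfully tested.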

MCF7 = experiment: Growth inhibitory activity against human breast MCF-7 cell line; type: functional; method in brief: as §2
[2] = system: Panel (Carcinoma cell lines); experiment: Mean graph mid point value for cytotoxic activity against human cancer cell lines was determined; type: functional; method in brief: as §2
L1210 [3] = experiment: Diameter of zone of inhibition for cell colony formation of L1210 leukemia cell lines at the dose of 200 ug; type: functional, Mus musculus
Method in brief: (§3)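 Soft agar disk diffusion: leukemia (L1210), solid tumor (HCT116, or colon H15) and normal fibroblast cells seeded in soft agar in separate 60 mm dishes. Compound applied to a filter paper disk (dose in μg/disk) set on the agar. Colony-formation inhibition zones read after 6–7 days at 37 °C. 200 zone units = 6.5 mm; 950 = total inhibition; a range marks partial colony shrinkage. n > 2 unless noted.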

[4] = Diameter of zone of inhibition for cell colony formation of normal fibroblast at the dose of 200 ug; Range is 0-11; type: functional, Homo sapiens; method in brief: as §3
HCT-116 [5] = experiment: Growth inhibitory activity against human colon HCT116 cell line; type: functional; method in brief: as §2
HT-29 = experiment: Growth inhibitory activity against human colon HT-29 cell line; type: functional; method in brief: as §2
HL-60 = experiment: Growth inhibitory activity against human leukemia HL-60 (TB) cell line; type: functional; parameters: unit not given here
NCI-H522 = experiment: Growth inhibitory activity against human lung NCI-H522 cell line; type: functional; method in brief: as §2
RXF 393 = experiment: Growth inhibitory activity against human renal RXF-393 cell line; type: functional; method in brief: as §2
L1210 [6] = experiment: Diameter of zone of inhibition for cell colony formation of leukemia L1210 at the dose of 200 ug; Range is 1.3-5.85; type: functional, Mus musculus; method in brief: as §3
[7] = Diameter of zone of inhibition for cell colony formation of normal fibroblast at the dose of 200 ug; Range is 0-11.7; type: functional, Homo sapiens; method in brief: as §3
Mus musculus [8] = experiment: Tumor growth delay of human HCT116 colorectal carcinoma in mice after intravenous administration at dose of 85 mg/kg; type: functional
Method in brief: (§4)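 Female nude mice were implanted with HCT116 tumour tissue from donor mice and randomized once tumours averaged 100 mm3. The sodium salt in saline (pH 7.4) was given by iv bolus on days 1–5 and 8–12. Tumour volumes were recorded twice weekly. TGD = T − C, the time to reach 500 mm3 taken from a fitted tumour-growth model.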

Mus musculus [9] = experiment: Tumor growth delay of human HCT116 colorectal carcinoma in mice after intravenous administration at dose of 128 mg/kg; type: functional; method in brief: as §4
Mus musculus [10] = experiment: Tumor growth delay of human HCT116 colorectal carcinoma in mice after intravenous administration at dose of 64 mg/kg; type: functional; method in brief: as §4
[11] = Diameter of zone of inhibition for cell colony formation of normal fibroblast at the dose of 200 ug; Range is 0-16.9; type: functional, Homo sapiens; method in brief: as §3
L1210 [12] = experiment: Diameter of zone of inhibition for cell colony formation of leukemia L1210 at the dose of 200 ug; Range is 0-9.1; type: functional, Mus musculus; method in brief: as §3
[13] = Diameter of zone of inhibition for cell colony formation of normal fibroblast at the dose of 190 ug; Range is 0-16.575; type: functional, Homo sapiens; method in brief: as §3
HCT-116 [14] = experiment: Diameter of zone of inhibition for cell colony formation of solid tumor HCT116 at the dose of 190 ug; type: functional, Homo sapiens; method in brief: as §3
L1210 [15] = experiment: Diameter of zone of inhibition for cell colony formation of leukemia L1210 at the dose of 190 ug; Range is 0-10.4; type: functional, Mus musculus; method in brief: as §3
HCT-116 [16] = experiment: Diameter of zone of inhibition for cell colony formation of solid tumor HCT116 at the dose of 210 ug; type: functional, Homo sapiens; method in brief: as §1
L1210 [17] = experiment: Diameter of zone of inhibition for cell colony formation of leukemia L1210 at the dose of 210 ug; Range is 0-5.525; type: functional, Mus musculus; method in brief: as §3
[18] = Diameter of zone of inhibition for cell colony formation of normal fibroblast at the dose of 210 ug; Range is 0-6.5; type: functional, Homo sapiens; method in brief: as §3
L1210 [19] = experiment: Diameter of zone of inhibition for cell colony formation of leukemia L1210 at the dose of 200 ug; Range is 0-6.5; type: functional, Mus musculus; method in brief: as §3
[20] = Diameter of zone of inhibition for cell colony formation of normal fibroblast at the dose of 200 ug; Range is 0-2.6; type: functional, Homo sapiens; method in brief: as §3
L1210 [21] = experiment: Diameter of zone of inhibition for cell colony formation of leukemia L1210 at the dose of 190 ug; type: functional, Mus musculus; method in brief: as §3
[22] = Diameter of zone of inhibition for cell colony formation of normal fibroblast at the dose of 190 ug; Range is; type: functional, Homo sapiens; method in brief: as §3
HCT-116 [23] = experiment: Diameter of zone of inhibition for cell colony formation of solid tumor HCT116 at the dose of 210 ug: range is 6.5-8.125; type: functional, Homo sapiens; method in brief: as §1
L1210 [24] = experiment: Diameter of zone of inhibition for cell colony formation of leukemia L1210 at the dose of 210 ug; type: functional, Mus musculus; method in brief: as §3
[25] = Diameter of zone of inhibition for cell colony formation of normal fibroblast at the dose of 190 ug; Range is 0-.975; type: functional, Homo sapiens; method in brief: as §3
L1210 [26] = experiment: Diameter of zone of inhibition for cell colony formation of leukemia L1210 at the dose of 190 ug; Range is 3.75-4.875; type: functional, Mus musculus; method in brief: as §3
[27] = Diameter of zone of inhibition for cell colony formation of normal fibroblast at the dose of 190 ug; Range is 0-6.5; type: functional, Homo sapiens; method in brief: as §3
[28] = Diameter of zone of inhibition for cell colony formation of normal fibroblast at the dose of 210 ug; Range is 0-13; type: functional, Homo sapiens; method in brief: as §3
L1210 [29] = experiment: Diameter of zone of inhibition for cell colony formation of leukemia L1210 at the dose of 210 ug; Range is 0-11.375; type: functional, Mus musculus; method in brief: as §3
L1210 [30] = experiment: Diameter of zone of inhibition for cell colony formation of leukemia L1210 at the dose of 200 ug; type: functional, Mus musculus; method in brief: as §3
[31] = Diameter of zone of inhibition for cell colony formation of normal fibroblast at the dose of 210 ug; type: functional, Homo sapiens; method in brief: as §3

SMILES: O=C(NS(=O)(=O)c1ccc(Cl)cc1)c1ccc(Cl)cc1Cl
- Inhibition (HCT-116 [1]): 19.5 mm
- GI50 (SW-620): 39.6 µM
- GI50 (MCF7): 1.5 µM
- MGM [2]: 26.3
- Inhibition (L1210 [3]): 6.5 mm
- Inhibition [4]: 11 mm
- GI50 (HCT-116 [5]): 5.3 µM
- GI50 (HT-29): 54.8 µM
- GI50 (HL-60): 34.7
- GI50 (NCI-H522): 8.6 µM
- GI50 (RXF 393): 11 µM

SMILES: O=C(NS(=O)(=O)c1ccc(Cl)c(Cl)c1)c1ccc(Cl)cc1Cl
- Inhibition (HCT-116 [1]): 18.2 mm
- Inhibition (L1210 [6]): 5.85 mm
- Inhibition [7]: 11.7 mm

SMILES: O=C(NS(=O)(=O)c1ccccc1)c1ccc(Cl)cc1Cl
- Growth delay (Mus musculus [8]): 15 days
- GI50 (SW-620): 8.6 µM
- Growth delay (Mus musculus [9]): 22 days
- GI50 (MCF7): 18.9 µM
- MGM [2]: 33.1
- Growth delay (Mus musculus [10]): 14 days
- GI50 (HCT-116 [5]): 5.4 µM
- GI50 (HT-29): 52 µM
- GI50 (HL-60): 32.9
- GI50 (NCI-H522): 18.7 µM
- GI50 (RXF 393): 4.3 µM

SMILES: O=C(NS(=O)(=O)c1ccc(F)cc1)c1ccc(Cl)cc1Cl
- Inhibition (HCT-116 [1]): 28.6 mm
- Inhibition [11]: 16.9 mm
- Inhibition (L1210 [12]): 9.1 mm

SMILES: Cc1ccc(S(=O)(=O)NC(=O)c2ccc(Cl)cc2Cl)cc1
- Inhibition [13]: 16.57 mm
- Inhibition (HCT-116 [14]): 27.3 mm
- Inhibition (L1210 [15]): 10.4 mm

SMILES: O=C(NS(=O)(=O)c1cc(Cl)cc(Cl)c1)c1ccc(Cl)cc1Cl
- Inhibition (HCT-116 [16]): 12.35 mm
- Inhibition (L1210 [17]): 5.52 mm
- Inhibition [18]: 6.5 mm

SMILES: COC(=O)c1ccc(S(=O)(=O)NC(=O)c2ccc(Cl)cc2Cl)cc1
- Inhibition (HCT-116 [1]): 21.12 mm
- Inhibition (L1210 [19]): 6.5 mm
- Inhibition [20]: 2.6 mm

SMILES: O=C(NS(=O)(=O)c1ccc([N+](=O)[O-])cc1)c1ccc(Cl)cc1Cl
- Inhibition (L1210 [21]): 3.57 mm
- Inhibition [22]: 10.07 mm
- Inhibition (HCT-116 [14]): 17.55 mm

SMILES: Cc1cccc(S(=O)(=O)NC(=O)c2ccc(Cl)cc2Cl)c1
- Inhibition (HCT-116 [23]): 8.12 mm
- Inhibition (L1210 [24]): 6.5 mm
- Inhibition [18]: 6.5 mm

SMILES: O=C(NS(=O)(=O)c1ccc(Cl)cc1)c1cccc(Br)c1
- Inhibition (L1210 [21]): 6.82 mm
- Inhibition [25]: 0.97 mm
- Inhibition (HCT-116 [14]): 10.4 mm

SMILES: O=C(NS(=O)(=O)c1cccc(Cl)c1)c1ccc(Cl)cc1Cl
- Inhibition (L1210 [26]): 4.87 mm
- Inhibition [27]: 6.5 mm
- Inhibition (HCT-116 [14]): 16.73 mm

SMILES: CN(C)c1ccc(S(=O)(=O)NC(=O)c2ccc(Cl)cc2Cl)cc1
- Inhibition (HCT-116 [16]): 28.75 mm
- Inhibition [28]: 13 mm
- Inhibition (L1210 [29]): 11.37 mm

SMILES: O=C(NS(=O)(=O)c1ccc(Cl)cc1)c1ccc(C(F)(F)F)cc1C(F)(F)F
- Inhibition (HCT-116 [1]): 16.9 mm
- Inhibition (L1210 [30]): 0 mm
- Inhibition [7]: 11.7 mm

SMILES: O=C(NS(=O)(=O)c1ccccc1Cl)c1ccc(Cl)cc1Cl
- Inhibition [31]: 0 mm
- Inhibition (HCT-116 [16]): 0 mm
- Inhibition (L1210 [24]): 0 mm
